An excerpt weighted towards active compounds, which were near 2.6% of everything screened.
miR-122 sensor: miR-122 Renilla sensor signal increase in Huh7, primary screen, miR-122 inhibitor project, cell-based, single point, plate reader; Huh7 miR-122 Renilla luciferase sensor, 48 h; neutral wells = 0, positive control = 100; activation (reporter increase), % at 12.5 µM; 0.3% of 340,000 active;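 active = mean replicate activation score at least 90 and every replicate individually at or above 90; inconclusive = only one of the two criteria met; inactive = neither criterion met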;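 note: higher luciferase means less miR-122 activity so hits act as miR-122 inhibitors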
DENV2 CPE rescue: inhibitors of DENV2 cytopathic effect, primary screen, cell-based, plate reader, single concentration | DENV2-infected cells, cytopathic effect rescue | CPE inhibition, % at 9.99 µM | 1.7% of 350,000 active; in the data active = CPE inhibition above about 20%, passing the limit was not always enough; inconclusive = no clear call, values can overlap the other calls; tested in BHK-21 cells;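 note: 0% = median of neutral control wells and 100% = median of positive control wells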
E-sel inducer: E-selectin induction in HUVECs, primary screen, imaging, HUVEC, immunofluorescence imaging, single point | P16581 | normalized: neutral wells 0, TNF-alpha wells 100 | activation, % at 7.58 µM | 0.37% of 260,000 active | AID 686992, 2013;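 active = mean E-selectin-positive cell signal at least 10% of the positive control, reached in at least 60% of replicates, without over 20% cell loss; inconclusive = no rule given, readout overlaps actives, possibly toxicity-flagged; inactive = the rest, including those meeting only one limit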
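Test system – human umbilical vein endothelial cells (HUVEC), E-selectin induction · Input – 3,000 HUVEC seeded per well · Buffer or medium – EGM-2, gelatin · Compound dosing – single-point compound dose · Detection – immunofluorescence imaging · Measure – percent E-selectin-positive cells · Controls – TNF-alpha high, DMSO low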
CFTR F508del cor: F508del CFTR correction, initial screen, CFBE line, single point | CFBE cells, YFP halide quenching; stimulated with forskolin plus potentiator P3; % fluorescence drop versus neutral controls | activity (quench increase), % at 7.58 µM | 0.36% of 350,000 active;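 active = mean added fluorescence quench of at least 8% versus neutral control, with both replicates also reaching 8%; inconclusive = only one of the mean or replicate conditions met; inactive = mean below 8% and not both replicates reaching 8%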;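 note: cells transiently co-express mutant CFTR-F508del with the halide-sensitive YFP; corrector assay measuring rescue of mutant channel to the surface after 24 h compound exposure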
ERAP1 HTS inh: human ERAP1 aminopeptidase inhibitors, primary screen, biochemical, single point, plate reader; AID 652197, 2013; inhibition, % at 10.7 µM; Endoplasmic reticulum aminopeptidase 1 (Homo sapiens), Q9NZ08; recombinant ERAP1, Leu-AMC fluorescence, 60 min; 0.15% of 340,000 active;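 active = mean replicate inhibition of at least 30%, or all replicates individually reaching that 30% level; inactive = mean below 30% and not every replicate reaching it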;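 note: 0% = neutral control wells and 100% = L-leucinethiol positive control wells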
Target sequence (Q9NZ08 whole entry, looked up): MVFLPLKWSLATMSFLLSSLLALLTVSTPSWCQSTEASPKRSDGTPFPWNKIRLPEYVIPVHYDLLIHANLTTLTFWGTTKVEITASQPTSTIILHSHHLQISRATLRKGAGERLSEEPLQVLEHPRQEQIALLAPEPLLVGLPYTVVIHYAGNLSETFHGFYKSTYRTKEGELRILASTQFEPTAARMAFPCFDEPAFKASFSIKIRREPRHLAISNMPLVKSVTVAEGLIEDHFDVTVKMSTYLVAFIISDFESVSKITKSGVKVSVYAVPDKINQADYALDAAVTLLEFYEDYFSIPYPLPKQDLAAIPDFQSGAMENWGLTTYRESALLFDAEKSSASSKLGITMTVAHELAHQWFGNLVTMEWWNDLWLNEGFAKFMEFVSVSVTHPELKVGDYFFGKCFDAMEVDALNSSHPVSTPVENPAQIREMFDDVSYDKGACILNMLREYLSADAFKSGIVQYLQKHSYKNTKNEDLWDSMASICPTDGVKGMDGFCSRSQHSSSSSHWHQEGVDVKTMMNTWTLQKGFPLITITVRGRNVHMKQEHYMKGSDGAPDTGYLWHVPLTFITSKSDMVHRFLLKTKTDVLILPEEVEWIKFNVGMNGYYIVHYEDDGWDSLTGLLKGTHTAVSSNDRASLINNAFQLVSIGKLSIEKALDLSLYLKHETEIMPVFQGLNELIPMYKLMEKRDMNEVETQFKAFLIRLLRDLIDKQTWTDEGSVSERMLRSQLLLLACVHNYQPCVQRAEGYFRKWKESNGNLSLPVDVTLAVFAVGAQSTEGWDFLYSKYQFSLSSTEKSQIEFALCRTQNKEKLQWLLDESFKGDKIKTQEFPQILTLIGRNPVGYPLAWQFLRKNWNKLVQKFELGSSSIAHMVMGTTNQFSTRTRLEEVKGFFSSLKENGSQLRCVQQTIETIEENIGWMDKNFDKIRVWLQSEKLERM
INS-1E GSIS act: GLuc luminescence reporter in INS-1E cells, primary screen for activators of glucose-dependent secretion of insulin; INS-1E GLuc reporter insulin secretion, 2-3 h; activation, % at 16.6 µM; 0.61% of 370,000 active;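 active = lowest replicate activation of at least 40%, so every replicate reaches that level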;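 note: 0% = median of neutral control wells and 100% = median of IBMX positive control wells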
* marks the source's active call; other numbers are inactive results; ? = inconclusive; . = not tested or not shown; [ ] = remark or other dose.

SMILES	miR-122 sensor	DENV2 CPE rescue	E-sel inducer	CFTR F508del cor	ERAP1 HTS inh	INS-1E GSIS act
CCc1ccc(OCCNc2cc(N3CCNC(C)C3)ccc2[N+](=O)[O-])cc1 (stereo unspecified)	.	.	3.5	12.9*	0.9	-38.5
CC(=O)N1[C@H](CO)[C@H](c2ccc(-c3cccnc3)cc2)[C@H]1CNC(=O)C1CC1	.	47.2*	-0.2	-2.0	-3.7	-1.9
Cc1noc(C)c1NC(=O)Nc1cccc2c1O[C@H](CN(C)Cc1ccccc1)[C@@H](C)CN([C@@H](C)CO)C2=O	4.6[16.7 µM]	1.8	2.0	1.7	2.1	-0.7
O=C(Nc1ccc2nc3n(c(=O)c2c1)CCCC3)c1cccc(F)c1	.	-4.9	.	-0.3	-3.4	1.9
C[C@@H]1CN([C@@H](C)CO)C(=O)c2cccc(NC(=O)Nc3ccc(C(F)(F)F)cc3)c2O[C@@H]1CN(C)C(=O)Nc1ccc2c(c1)OCO2	0.6[16.7 µM]	1.6	0.2	3.0	.	-16.5
O=S(=O)(c1ccccc1)N1CCCCN2[C@@H](CO)[C@H](c3ccc(C#Cc4ccccc4)cc3)[C@@H]2C1	-16.2[16.7 µM]	22.4*	-0.1	2.7	3.5	-15.0
COCC(=O)Nc1ccc2c(c1)C(=O)N(C)C[C@@H](OC)[C@@H](C)CN(C(=O)c1ccccn1)[C@H](C)CO2	.	23.3*	0.2	0.3	0.7	6.1
C[C@@H]1CCCCO[C@H](CN(C)C(=O)Nc2ccc(C(F)(F)F)cc2)[C@@H](C)CN([C@@H](C)CO)C(=O)c2cc(NS(=O)(=O)c3ccc(F)cc3)ccc2O1	13.2[16.7 µM]	-3.1	.	0.8	-2.1	4.4
COc1cccc(-c2ccc3c(c2)[C@H]2[C@H](CCN2C(=O)c2ccc(F)cc2)[C@H](CO)N3)c1	-6.5[16.7 µM]	-19.1	-0.3	-0.2	1.1	-1.8
C[C@H](CO)N1C[C@H](C)[C@H](CN(C)Cc2ccncc2)Oc2cc(C#C[C@@H](C)O)ccc2S1(=O)=O	9.6[16.7 µM]	0.7	0.0	2.1	-0.2	16.7
Cc1ccc2c(COC(=O)CNC(=O)c3ccccc3)cc(=O)oc2c1	.	117.9*	.	1.6	2.6	.
c1cc(-c2ccc3c(c2)CCO3)n2cnnc2c1	-2.0	0.0	5.2	0.8	2.7	0.0
COc1ccc(NC(=O)Nc2ccc3c(c2)C(=O)N([C@H](C)CO)C[C@H](C)[C@H](CN(C)Cc2ccccc2)OCCCC[C@@H](C)O3)cc1	0.0[16.7 µM]	26.3*	0.0	-1.1	-2.0	-14.3
Cc1ccc(S(=O)(=O)N(C)C[C@H]2Oc3ccc(NC(=O)CCCN(C)C)cc3CC(=O)N([C@@H](C)CO)C[C@H]2C)cc1	-2.2[16.7 µM]	43.0*	0.0	0.6	1.9	20.2
CC1(Cc2cccc(F)c2)C(=O)Nc2ccc(-c3cccnc3)cc21 (stereo unspecified)	21.6	53.6*	0.1	-0.6	0.0	-6.3
COc1ccc2c3c(n(C)c2c1)[C@@H](CO)N(C(C)=O)CC31CCN(C(=O)Nc2ccccc2F)CC1	.	-1.5	-0.1	-2.6	.	4.3
Cc1cccc(-c2ccc([C@H]3[C@@H](CO)N4CCCCN(S(=O)(=O)c5cccc(C)c5)C[C@H]34)cc2)c1	1.4[16.7 µM]	55.5*	-0.7	-3.4	-1.4	15.4
S=C1N(c2ccccc2)C(c2ccc(Br)cc2)N2CCCN12 (stereo unspecified)	6.5	42.0*	-0.1	0.5	0.9	9.9
CCC(=O)N1[C@H](CO)[C@H](c2ccc(C#CC3CCCCC3)cc2)[C@@H]1CNC(C)C	.	-3.3	0.0	3.1	0.9	-13.1
OC1CCCCC1	-2.0	67.4*	.	2.9	-2.7	2.7
Cc1ccc(S(=O)(=O)Nc2ccc3c(c2)C(=O)N([C@@H](C)CO)C[C@@H](C)[C@H](CN(C)C(=O)Nc2ccc(C(F)(F)F)cc2)OCCCC[C@@H](C)O3)cc1	0.1[16.7 µM]	?	0.1	-2.6	7.7	7.5
Cn1cc([N+](=O)[O-])c(C(=O)Nc2ccc(C(=O)N3CCCCC3)cc2)n1	.	38.7*	.	.	0.0	3.0
C[C@@H]1CN([C@H](C)CO)C(=O)c2cc(C#Cc3ccc(F)cc3)cnc2O[C@H]1CN(C)C	4.9[16.7 µM]	-6.6	.	1.8	1.2	1.0
CON(C)C(=O)/C=C/CCCCNC(=O)OC(C)(C)C	-3.8	37.4*	0.5	0.3	.	-0.3
Cn1c(=O)[nH]c(=O)c2c1nc(SCC(O)CCl)n2Cc1ccccc1 (stereo unspecified)	-2.7	1.2	.	-0.3	1.6	40.9*
Cc1cc(C)c2sc(NNC(=O)C3COc4ccccc4O3)nc2c1 (stereo unspecified)	-3.9	3.5	83.3*	0.0	-4.0	.
